Reference: ChEMBL document CHEMBL1123516, “Substituted 1,3,4-thiadiazoles with anticonvulsant activity. 1. Hydrazines” (J Med Chem, 1986)

How the values were obtained:
[1] = tested on: Mus musculus; experiment: Anticonvulsant activity tested by maximal electroshock test (MES) in mouse after 1 hr of administration; format: functional
Method in brief: (§1)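 Male BKW mice (LACA origin), 18-22 g, dosed ip or po with compound dissolved or suspended in 2% Tween 80 in distilled water. Readout was block of hind limb tonic seizure. ED50 was derived by probit analysis using the computerized Bliss method.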

[2] = tested on: Mus musculus; experiment: Anticonvulsant activity tested by maximal metrazole seizure (MMS) test in mouse after 1 hr of administration; format: functional
Method in brief: (§2)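 Male BKW mice, 18-22 g, dosed orally with compound in 2% Tween 80/water. Metrazol 120 mg/kg ip was given 1 h after dosing. ED50 for block of hind limb tonic seizure was derived by Bliss probit analysis.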

[3] = Neurotoxicity by performing a rotarod test in mouse after 1 hr of administration; format: toxicity, organism-based; details: in vivo
Method in brief: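 Male BKW mice, 18-22 g, were pre-trained on a rotorod turning at 16 rpm (3 cm drum). They were dosed ip or po in 2% Tween 80/water and tested at timed intervals. TD50, the dose at which 50% fell off the rod, was derived by probit analysis.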

[4] = tested on: Rattus norvegicus; experiment: Maximum percent fall in mean arterial blood pressure was evaluated by injecting 100 mg/kg perorally in DOCA hypertensive rats; format: functional; details: route oral
[5] = tested on: Rattus norvegicus; experiment: Inhibition of hind limb tonus was tested by maximal metrazole seizure test after 1 hr of peroral administration of compound; format: functional; details: Hindlimb, po
[6] = Protective index (rat) was from the ratio of plasma concentration at which side effects occur by plasma concentration at which anticonvulsant activity occur.; format: functional
Method in brief: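 Rat plasma drug concentration at rotorod impairment was divided by the plasma concentration at MES anticonvulsant activity. Both were measured by HPLC-UV in plasma from dosed rats.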

[7] = Effect of compound on mouse motor performance was tested by rotarod test administered intraperitoneally; format: ADME, organism-based; details: in vivo, ip
Method in brief: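 Male BKW mice (18-22 g) were pre-trained on a 16 rpm rotorod with a 3 cm drum. Drug was injected intraperitoneally as a solution or suspension in 2% aqueous Tween 80, and mice were tested at the time of peak effect. TD50 was the dose making 50% of trained animals fall off, calculated by probit analysis.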

[8] = tested on: Mus musculus; experiment: Inhibition of hind limb tonus was tested at time of peak effect by maximal electroshock test (MES) in mouse on intraperitoneal administration of compound; format: functional; details: Hindlimb, ip; method in brief: as §1
[9] = tested on: Mus musculus; experiment: Inhibition of hind limb tonus was tested by maximal metrazole seizure (MMS) test in mouse after 1 hr of peroral administration; format: functional; details: Hindlimb, po; method in brief: as §2
[10] = tested on: Rattus norvegicus; experiment: Inhibition of hind limb tonus was tested by maximal electroshock test (MES) in rat after 1 hr of peroral administration; format: functional; details: Hindlimb, po
[11] = tested on: Rattus norvegicus; experiment: Inhibition of hind limb tonus was tested by maximal metrazole seizure test after 4 hr of peroral administration; format: functional; details: Hindlimb, po
[12] = tested on: Mus musculus; experiment: Inhibition of hind limb tonus was tested by maximal electroshock test (MES) in mouse after 1 hr of peroral administration of compound; format: functional; details: Hindlimb, po; method in brief: as §1
[13] = Effect of compound on mouse motor performance was tested by performing a rotarod test after 1 hr of peroral administration; format: ADME, organism-based; details: in vivo, po
Method in brief: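 Male BKW mice (LACA origin, 18-22 g) were pre-trained on a rotorod at 16 rpm with a 3 cm drum. Compound was given orally in 2% Tween 80 in water, and mice were tested 1 h later. TD50 was the dose at which 50% fell off, derived by probit analysis.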

[14] = tested on: Rattus norvegicus; experiment: Inhibition of hind limb tonus was tested at time of peak effect by maximal electroshock test (MES) in rat on intraperitoneal administration of compound; format: functional; details: Hindlimb, ip
Method in brief: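 Rats received compound intraperitoneally and were tested at the time of peak effect. ED50 was the dose blocking hind limb tonic seizure in 50% of animals, derived by probit analysis using the Bliss computerized method (Finney).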

[15] = tested on: Rattus norvegicus; experiment: Inhibition of hind limb tonus was tested by maximal electroshock test (MES) in rat after 4 hr of peroral administration; format: functional; details: Hindlimb, po
[16] = tested on: Mus musculus; experiment: Inhibition of hind limb tonus was tested at time of peak effect by maximal metrazole seizure (MMS) test administered intraperitoneally in mouse; format: organism-based; details: Hindlimb, ip
Method in brief: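 Male BKW mice (18-22 g) received compound intraperitoneally in 2% aqueous Tween 80 and were challenged with metrazol 120 mg/kg ip at the time of peak effect. ED50 for block of hind limb tonic seizure in 50% of mice was obtained by probit analysis.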

## CNN(Cc1ccccc1)c1nnc(-c2ccccc2C)s1.Cl
[1]
  ED50: 109 mg/kg
[2]
  ED50: 93 mg/kg
[3]
  TD50 at 1 h: 341 mg/kg

## Cc1ccccc1-c1nnc(N(N)c2ccccc2)s1
[1]
  ED50: > 100 mg/kg
[2]
  ED50: > 100 mg/kg
[3]
  TD50 at 1 h: > 400 mg/kg

## Cc1ccccc1-c1nnc(NNC(C)C)s1
[1]
  ED50: 83 mg/kg
[2]
  ED50: 54 mg/kg
[3]
  TD50 at 1 h: 449 mg/kg

## CCCCCCOc1ccccc1-c1nnc(N(C)NC(C)C)s1.Cl
[1]
  ED50: 97 mg/kg
[2]
  ED50: 56 mg/kg

## Cc1ccccc1-c1nnc(NN(C)C)s1.Cl
[1]
  ED50: 60 mg/kg
[2]
  ED50: > 100 mg/kg
[3]
  TD50 at 1 h: > 250 mg/kg

## Cc1ccccc1-c1nnc(NN)s1.Cl
[1]
  ED50: > 100 mg/kg
[2]
  ED50: 30 mg/kg
[3]
  TD50 at 1 h: 55 mg/kg
[4]
  Decrease in blood pressure: 63%

## CCCCCCOc1ccccc1-c1nnc(NNC2CCCC2)s1.Cl
[1]
  ED50: > 100 mg/kg
[2]
  ED50: > 100 mg/kg

## NN(CCc1ccccc1)c1nnc(-c2ccccc2Cl)s1
[1]
  ED50: > 100 mg/kg
[2]
  ED50: ~200 mg/kg

## CCCCCCOc1ccccc1-c1nnc(NNc2ccccc2)s1.Cl
[1]
  ED50: > 100 mg/kg
[2]
  ED50: > 100 mg/kg

## CCCCCCOc1ccccc1-c1nnc(N(C)N)s1.Cl
[1]
  ED50: 26 mg/kg
[2]
  ED50: 27 mg/kg
[3]
  TD50 at 1 h: ~160 mg/kg

## Cc1ccccc1-c1nnc(NN(C)C(C)C)s1
[1]
  ED50: 140 mg/kg
[2]
  ED50: > 100 mg/kg

## CNN(C)c1nnc(-c2ccccc2Cl)s1
[1]
  ED50: 43 mg/kg
[2]
  ED50: 25 mg/kg
[3]
  TD50 at 1 h: 106 mg/kg

## CNN(Cc1ccccc1)c1nnc(-c2ccccc2Cl)s1.Cl
[1]
  ED50: > 100 mg/kg
[2]
  ED50: > 100 mg/kg

## CCC1(c2ccccc2)C(=O)NC(=O)NC1=O [PHENOBARBITAL]
[5]
  ED50: 4 mg/kg
[6]
  PI: 2.42
[7]
  TD50: 86 mg/kg
[8]
  ED50: 18 mg/kg
[9]
  ED50: 4 mg/kg
[10]
  ED50: 9 mg/kg
[11]
  ED50: 5 mg/kg
[12]
  ED50: 12 mg/kg
[13]
  TD50 at 1 h: 68 mg/kg
[14]
  ED50: 3 mg/kg
[15]
  ED50: 3 mg/kg
[16]
  ED50: 6 mg/kg

## Cc1ccccc1-c1nnc(N(C)N(C)C)s1
[1]
  ED50: 25 mg/kg
[2]
  ED50: 68 mg/kg
[3]
  TD50 at 1 h: 167 mg/kg

## Cc1ccccc1-c1nnc(NNC(c2ccccc2)c2ccccc2)s1
[1]
  ED50: > 200 mg/kg
[2]
  ED50: > 100 mg/kg

## CCNN(Cc1ccccc1)c1nnc(-c2ccccc2C)s1.Cl
[1]
  ED50: > 100 mg/kg
[2]
  ED50: > 100 mg/kg

## CC(C)N(c1nnc(-c2ccccc2Cl)s1)N(C)C.Cl
[1]
  ED50: 116 mg/kg
[2]
  ED50: > 200 mg/kg

## CNN(c1nnc(-c2ccccc2Cl)s1)C(C)C
[1]
  ED50: > 100 mg/kg
[2]
  ED50: > 100 mg/kg

## Cc1ccccc1-c1nnc(N(Cc2ccccc2)N(C)C)s1.Cl
[1]
  ED50: > 200 mg/kg
[2]
  ED50: > 100 mg/kg

## NN(c1ccccc1)c1nnc(-c2ccccc2-c2ccccc2)s1
[1]
  ED50: > 100 mg/kg
[2]
  ED50: > 100 mg/kg

## Cc1ccccc1-c1nnc(N(C)NC(c2ccccc2)c2ccccc2)s1
[1]
  ED50: > 200 mg/kg
[2]
  ED50: > 200 mg/kg

## CC(C)NN(C)c1nnc(-c2ccccc2Cl)s1.Cl
[1]
  ED50: 16 mg/kg
[2]
  ED50: 30 mg/kg
[3]
  TD50 at 1 h: 71 mg/kg

## CN(N)c1nnc(-c2ccc(-c3ccccc3)cc2)s1
[1]
  ED50: > 200 mg/kg

## CNN(C)c1nnc(-c2ccccc2C)s1
[1]
  ED50: 10 mg/kg
[2]
  ED50: 23 mg/kg
[3]
  TD50 at 1 h: 72 mg/kg

## Cl.c1ccc(NNc2nnc(-c3ccccc3-c3ccccc3)s2)cc1
[1]
  ED50: > 100 mg/kg
[2]
  ED50: > 100 mg/kg

## CNNc1nnc(-c2ccccc2C)s1
[1]
  ED50: > 100 mg/kg
[2]
  ED50: > 100 mg/kg

## CN(N)c1nnc(-c2ccccc2Oc2ccccc2)s1.Cl
[1]
  ED50: 33 mg/kg
[2]
  ED50: 33 mg/kg
[3]
  TD50 at 1 h: < 400 mg/kg

## Cl.NN(Cc1ccccc1)c1nnc(-c2ccccc2-c2ccccc2)s1
[1]
  ED50: > 200 mg/kg
[2]
  ED50: > 200 mg/kg

## CN(N)c1nnc(-c2ccccc2Cc2ccccc2)s1.Cl
[1]
  ED50: 50 mg/kg
[2]
  ED50: 54 mg/kg

## Cc1ccccc1-c1nnc(NNc2ccccc2)s1
[1]
  ED50: > 100 mg/kg
[2]
  ED50: > 100 mg/kg

## CCCCCCOc1ccccc1-c1nnc(N(C)NC)s1.Cl
[1]
  ED50: < 250 mg/kg
[2]
  ED50: 39 mg/kg
